From paper PMC7906539 (Medicinal chemistry research : an international journal for …, 2020)
Converted amounts (≈) assume the structure as drawn. “Also recorded” adds a separate entry of the source.

Key:
[1] = target: His-mHtt and GST-CaM (CaM–mHtt interaction) (Homo sapiens, UniProt P0DP23+P42858); test: CaM/mHtt AlphaScreen binding assay; conditions: read-out: AlphaScreen CaM–mHtt, IC50; triplicate
In short: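 His-mHtt (10 nM) preincubated 30 min with test compound, then GST-CaM (10 nM) added for 60 min at room temperature. Ni-chelate acceptor (10 μg/mL) and glutathione donor beads (15 μg/mL) are added for 2 h, then Alpha counts are read. Final 300–0.002 μM, triplicate; % inhibition normalized to DMSO controls.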

[2] = target: death-associate protein kinase 1 (DAPK1) (Homo sapiens, UniProt P53355); test: CaM-dependent kinase assay; format: biochemical; conditions: single concentration of 100 μM, in the presence of CaM
In short: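 Recombinant DAPK1 (25 ng), run with ADP-Glo at 5 μM ATP with native swine myelin basic protein as substrate, in the presence of CaM. Test compound is added at a single 100 μM (DMSO) and reacted 60 min at room temperature. Luminescence is read, and activity is expressed as percent of the no-compound reaction. Three experiments, ≥2 replicates each; mean ± SEM.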

[3] = system: calcium/CaM-dependent kinase 2γ (CaMK2γ); test: CaM-dependent kinase assay; format: biochemical, Human; conditions: single concentration of 100 μM, in the presence of CaM
In short: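 ADP-Glo reaction with CaMK2γ (12 ng), 25 μM ATP and Autocamtide-2 substrate, carried out with CaM present. Test compound is at a single 100 μM from DMSO; incubation 60 min at room temperature. Luminescent readout gives percent enzyme activity relative to the reaction without compound. Run three times with at least two replicates per experiment; mean ± SEM.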

SH-SY5Y cells = test: Cytotoxicity assay; format: cell-based; conditions: SH-SY5Y cells; for Cytotoxicity (SH-SY5Y cells, 24 h): 24 h incubation, CellTiter-Glo; for Cytotoxicity as stated in text: approximate value for both enantiomers
In short: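 SH-SY5Y cells seeded at 6000/well in 1:1 EMEM/F12 with 10% FBS. Exposure 24 h at 37 °C, then CellTiter-Glo luminescence read. Percent cytotoxicity normalized to DMSO controls.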

[4] = system: mHtt toxicity in PC12 cells; test: Protection against mHtt toxicity in neuronal cell model for HD; format: cell-based; conditions: three different concentrations
In short: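 Each experiment run at least three times; values reported as mean ± standard error of the mean.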

Kinetic solubility = format: physicochemical
PAMPA permeability = format: in vitro ADME

Sequence of death-associate protein kinase 1 (DAPK1) (P53355 1-363): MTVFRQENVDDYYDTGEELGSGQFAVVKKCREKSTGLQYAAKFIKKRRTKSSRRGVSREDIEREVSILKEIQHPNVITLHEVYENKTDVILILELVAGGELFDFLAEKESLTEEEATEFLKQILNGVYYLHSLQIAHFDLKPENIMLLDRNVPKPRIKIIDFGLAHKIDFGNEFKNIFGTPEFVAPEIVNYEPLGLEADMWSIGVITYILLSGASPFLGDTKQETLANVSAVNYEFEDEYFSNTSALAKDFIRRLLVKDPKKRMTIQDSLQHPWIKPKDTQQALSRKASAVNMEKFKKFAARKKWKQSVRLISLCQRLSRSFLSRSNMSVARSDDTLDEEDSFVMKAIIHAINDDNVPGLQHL
Sequence of His-mHtt and GST-CaM (CaM–mHtt interaction) (P42858 whole entry, one chain of several): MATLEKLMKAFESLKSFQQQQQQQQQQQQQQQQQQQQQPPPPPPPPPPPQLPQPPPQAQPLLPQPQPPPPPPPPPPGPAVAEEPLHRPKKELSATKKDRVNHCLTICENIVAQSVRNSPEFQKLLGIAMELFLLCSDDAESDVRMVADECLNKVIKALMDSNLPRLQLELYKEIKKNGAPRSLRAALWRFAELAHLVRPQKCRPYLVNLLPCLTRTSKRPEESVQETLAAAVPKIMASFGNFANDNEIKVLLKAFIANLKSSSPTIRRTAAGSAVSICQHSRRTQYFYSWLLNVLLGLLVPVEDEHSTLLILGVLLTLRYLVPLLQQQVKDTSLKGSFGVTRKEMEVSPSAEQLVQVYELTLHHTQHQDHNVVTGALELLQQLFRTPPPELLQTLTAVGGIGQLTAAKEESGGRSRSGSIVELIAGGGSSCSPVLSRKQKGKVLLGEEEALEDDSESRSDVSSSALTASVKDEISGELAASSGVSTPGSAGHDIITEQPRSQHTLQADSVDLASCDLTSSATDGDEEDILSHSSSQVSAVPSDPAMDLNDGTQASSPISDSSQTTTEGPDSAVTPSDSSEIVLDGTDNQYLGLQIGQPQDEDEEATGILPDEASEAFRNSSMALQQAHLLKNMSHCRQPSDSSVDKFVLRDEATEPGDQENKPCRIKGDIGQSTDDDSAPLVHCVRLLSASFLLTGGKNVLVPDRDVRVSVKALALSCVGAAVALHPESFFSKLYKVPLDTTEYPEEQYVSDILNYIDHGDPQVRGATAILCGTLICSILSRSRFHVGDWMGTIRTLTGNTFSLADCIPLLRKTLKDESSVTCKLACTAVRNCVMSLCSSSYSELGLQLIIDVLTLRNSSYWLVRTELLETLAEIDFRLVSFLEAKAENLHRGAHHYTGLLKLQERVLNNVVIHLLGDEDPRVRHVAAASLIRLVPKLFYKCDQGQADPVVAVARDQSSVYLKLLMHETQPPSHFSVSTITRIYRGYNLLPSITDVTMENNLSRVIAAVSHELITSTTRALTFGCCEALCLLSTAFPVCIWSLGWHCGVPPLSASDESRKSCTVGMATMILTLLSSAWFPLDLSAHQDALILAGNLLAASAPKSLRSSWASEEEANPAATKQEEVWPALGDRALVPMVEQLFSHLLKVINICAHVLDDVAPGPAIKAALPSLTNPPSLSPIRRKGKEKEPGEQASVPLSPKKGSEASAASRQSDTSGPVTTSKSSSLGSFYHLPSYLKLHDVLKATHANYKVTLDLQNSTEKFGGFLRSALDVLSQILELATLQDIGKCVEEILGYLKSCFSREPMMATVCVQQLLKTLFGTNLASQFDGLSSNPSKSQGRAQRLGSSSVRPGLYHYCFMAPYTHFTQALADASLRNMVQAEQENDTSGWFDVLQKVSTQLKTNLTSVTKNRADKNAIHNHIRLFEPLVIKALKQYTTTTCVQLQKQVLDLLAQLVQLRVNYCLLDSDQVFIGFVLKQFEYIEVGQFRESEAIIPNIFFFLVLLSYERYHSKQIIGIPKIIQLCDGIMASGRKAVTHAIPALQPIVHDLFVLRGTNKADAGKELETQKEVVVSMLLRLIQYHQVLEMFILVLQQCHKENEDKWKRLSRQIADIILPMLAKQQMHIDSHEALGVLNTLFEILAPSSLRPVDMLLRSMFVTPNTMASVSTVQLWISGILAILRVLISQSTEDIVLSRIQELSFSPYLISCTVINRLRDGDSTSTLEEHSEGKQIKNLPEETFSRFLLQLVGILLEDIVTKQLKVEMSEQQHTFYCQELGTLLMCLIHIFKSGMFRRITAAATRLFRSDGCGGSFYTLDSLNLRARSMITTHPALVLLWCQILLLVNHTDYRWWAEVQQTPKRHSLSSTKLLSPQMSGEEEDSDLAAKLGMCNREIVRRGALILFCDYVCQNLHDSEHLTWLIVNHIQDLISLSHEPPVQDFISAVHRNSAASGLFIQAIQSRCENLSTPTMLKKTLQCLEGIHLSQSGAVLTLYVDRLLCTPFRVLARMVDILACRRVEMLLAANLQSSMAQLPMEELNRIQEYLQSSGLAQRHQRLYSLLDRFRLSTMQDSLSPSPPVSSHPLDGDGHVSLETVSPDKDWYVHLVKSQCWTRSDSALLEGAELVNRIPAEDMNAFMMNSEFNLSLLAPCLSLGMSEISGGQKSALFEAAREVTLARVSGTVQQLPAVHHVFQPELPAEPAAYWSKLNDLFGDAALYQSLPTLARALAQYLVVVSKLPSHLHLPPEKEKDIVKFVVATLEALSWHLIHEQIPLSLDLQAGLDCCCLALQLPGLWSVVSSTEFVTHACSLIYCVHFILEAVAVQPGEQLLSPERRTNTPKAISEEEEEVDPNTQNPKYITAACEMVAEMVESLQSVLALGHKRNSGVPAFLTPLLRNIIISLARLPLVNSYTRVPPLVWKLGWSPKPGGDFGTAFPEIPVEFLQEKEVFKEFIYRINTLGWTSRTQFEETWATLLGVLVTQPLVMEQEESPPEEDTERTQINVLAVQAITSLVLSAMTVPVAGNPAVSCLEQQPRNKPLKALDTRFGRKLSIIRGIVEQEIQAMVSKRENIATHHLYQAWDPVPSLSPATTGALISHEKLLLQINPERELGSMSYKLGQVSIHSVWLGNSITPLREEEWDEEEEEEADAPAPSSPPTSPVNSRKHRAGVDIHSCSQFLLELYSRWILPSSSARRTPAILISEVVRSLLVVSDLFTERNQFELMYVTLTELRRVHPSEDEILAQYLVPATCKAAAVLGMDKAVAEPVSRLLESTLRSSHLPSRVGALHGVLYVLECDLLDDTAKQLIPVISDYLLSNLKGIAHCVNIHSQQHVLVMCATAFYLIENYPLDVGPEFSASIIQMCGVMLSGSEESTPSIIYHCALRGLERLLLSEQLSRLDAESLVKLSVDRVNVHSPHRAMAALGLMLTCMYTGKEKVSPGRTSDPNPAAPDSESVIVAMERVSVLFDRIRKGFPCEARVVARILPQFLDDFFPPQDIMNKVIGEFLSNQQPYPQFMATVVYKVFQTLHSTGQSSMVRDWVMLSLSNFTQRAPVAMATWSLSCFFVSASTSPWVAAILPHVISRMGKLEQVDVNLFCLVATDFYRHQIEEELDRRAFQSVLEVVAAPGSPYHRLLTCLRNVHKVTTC

## C=C1CCN([C@@H](CC(C)C)C(=O)NCc2ccc(Cl)cc2)S(=O)(=O)c2ccccc21 [Compound 9c, (S)-N-(4-Chlorobenzyl)-4-methyl-2-(5-methylene-1,1-dioxido-4,5-dihydrobenzo[f][1,2]thiazepin-2(3H)-yl) pentanamide]
[1]
  IC50: 2800 nM
[2]
  Inhibition of DAPK1 enzyme activity (in words): did not significantly inhibit
[3]
  Inhibition of CaMK2γ enzyme activity (in words): did not significantly inhibit
SH-SY5Y cells
  Cytotoxicity (SH-SY5Y cells, 24 h): 94 ± 3 µM
  Cytotoxicity as stated in text: ca. 90 pM

## C=C1CCN([C@@H](CC(C)C)C(=O)NCc2ccc(Cl)c(C(F)(F)F)c2)S(=O)(=O)c2ccccc21 [Compound 9d, (S)-N-(4-Chloro-3-(trifluoromethyl)benzyl)-4-methyl-2-(5-methylene-1,1-dioxido-4,5-dihydrobenzo[f][1,2]thiazepin-2 (3H)-yl)pentanamide]
[1]
  IC50: 1380 nM
[4]
  Protection against mHtt toxicity (in words): barely measurable activity; also recorded: do not show protection; also recorded: no significant rescue of the toxicity
[2]
  Inhibition of DAPK1 enzyme activity (in words): did not significantly inhibit
[3]
  Inhibition of CaMK2γ enzyme activity (in words): did not significantly inhibit
SH-SY5Y cells
  Cytotoxicity (SH-SY5Y cells, 24 h): >300 µM

## C=C1CCN([C@@H](CC(C)C)C(=O)NCCc2ccc(Cl)c(Cl)c2)S(=O)(=O)c2ccccc21 [Compound 9h, (S)-N-(3,4-Dichlorophenethyl)-4-methyl-2-(5-methylene-1,1-dioxido-4,5-dihydrobenzo[f][1,2]thiazepin-2(3H)-yl) pentanamide]
[1]
  IC50: 550 nM
[4]
  Protection against mHtt toxicity (in words): barely measurable activity; also recorded: do not show protection; also recorded: did not show any significant effect
Kinetic solubility
  kinetic solubility: 0.6 µM (≈ 0.297 µg/mL)
[2]
  Inhibition of DAPK1 enzyme activity (in words): but not DAPK1 activity
PAMPA permeability
  permeability (PAMPA assay): 0.76 ×10⁻⁶ cm/s
[3]
  Inhibition of CaMK2γ enzyme activity (in words): statistically significant impact; also recorded: statistically significant effect on inhibition
SH-SY5Y cells
  Cytotoxicity (SH-SY5Y cells, 24 h): >300 µM

## C=C1CCN([C@H](CC(C)C)C(=O)NCc2ccc(Cl)cc2)S(=O)(=O)c2ccccc21 [Compound 10c, (R)-N-(4-Chlorobenzyl)-4-methyl-2-(5-methylene-1,1-dioxido-4,5-dihydrobenzo[f][1,2]thiazepin-2(3H)-yl) pentanamide]
[1]
  IC50: 3000 nM
[2]
  Inhibition of DAPK1 enzyme activity (in words): did not significantly inhibit
[3]
  Inhibition of CaMK2γ enzyme activity (in words): did not significantly inhibit
SH-SY5Y cells
  Cytotoxicity (SH-SY5Y cells, 24 h): 86 ± 9 µM
  Cytotoxicity as stated in text: ca. 90 pM

## C=C1CCN([C@H](CC(C)C)C(=O)NCCc2ccc(Cl)c(Cl)c2)S(=O)(=O)c2ccccc21 [Compound 10h]
[1]
  IC50: 500 nM
[2]
  Inhibition of DAPK1 enzyme activity (in words): did not significantly inhibit
[3]
  Inhibition of CaMK2γ enzyme activity (in words): did not significantly inhibit
SH-SY5Y cells
  Cytotoxicity (SH-SY5Y cells, 24 h): >300 µM
